Assay results collected from several papers.
Target: Serine/threonine-protein kinase 33 (STK33, Homo sapiens, UniProt Q9BYT3)

Compound	observed	technique	concentration	remaining binding
O=C(Nc1ccc(Oc2ccc(F)cc2)cc1)N1CCc2ncccc2[C@H]1c1ccc(F)cc1	cell-free assay	competition with immobilised ligand	1 µM	50%
O=C(c1ccc(Nc2ncc(Cl)c(-c3ccc(Cl)s3)n2)cc1)N1CCC(N2CCCC2)CC1	binding	competition with immobilised ligand	1 µM	56%
CN(C)c1ncc(F)c(-c2cnn3ncccc23)n1	binding		1 µM	100%
CO[C@@H](C)c1c(Nc2ccc([C@H](N(C)C(=O)C3CCS(=O)(=O)CC3)C(F)(F)F)cc2)cnc2cc(Cl)nn12	cell-free assay	competition with immobilised ligand	1 µM	51%
Nc1ncc2c(n1)-c1c([nH]c3ccc(C#CC4CC4)cc13)CCCC2	binding	competition with immobilised ligand	1 µM	100%
N[C@H]1CCN(c2nccc(-c3cnn4ncccc34)n2)C1	binding		1 µM	0%
C[C@@H](c1ccc(-n2cnc3c(N)ncnc32)cc1)N1CCc2nn(C)c(Cc3ccccc3)c2C1=O	binding	competition with immobilised ligand	0.1 µM	100%
C[C@@H](c1cccc(C#N)c1)n1cc(Cl)cc(C(N)=O)c1=N	cell-free assay	competition with immobilised ligand	1 µM	100%
COc1ccnn2ncc(-c3ccnc(N(C)C)n3)c12	binding		1 µM	99%
CC1=C(C#N)[C@@H](c2ccc3[nH]nc(C)c3c2)C(C#N)=C(c2ccc(Cl)cc2)N1	cell-free assay	competition with immobilised ligand	1 µM	90.9%
F[C@@H]1CCN(c2nccc(-c3cnn4ncccc34)n2)C1	binding		1 µM	100%
CCN1CCN(Cc2ccc(C(=O)Nc3ccc(C)c(Oc4ccc5c(c4)CC(=O)N5)c3)cc2C(F)(F)F)CC1	binding	competition with immobilised ligand	1 µM	100%
C[C@@H]1CCN(c2nccc(-c3cnn4ncccc34)n2)C1	binding		1 µM	88%
CCCCN(CCCC)C(=O)CN1C[C@@H](c2cc(OC)c3c(c2)OCO3)[C@H](C(=O)O)[C@H]1CC(C)(C)CCC	cell-free assay	competition with immobilised ligand	1 µM	100%
CN(C)c1nccc(-c2cnn3ncccc23)n1	binding		1 µM	75%
O=C(NCC1CCOCC1)c1n[nH]cc1NC(=O)c1c(F)cccc1F	binding	competition with immobilised ligand	1 µM	79%
O=C(c1ccc(Nc2nccc(-c3cc4ccccc4s3)n2)cc1)N1CCC(N2CCCC2)CC1	binding	competition with immobilised ligand	1 µM	100%
COc1cnc(Nc2cccc(S(N)(=O)=O)c2)nc1N1CCN(c2ccccc2)CC1	binding	competition with immobilised ligand	1 µM	100%
CC1=C(C#N)C(c2ccc3c(c2)c(NC(=O)c2ccccc2C)nn3C)C(C#N)=C(C)N1	cell-free assay	competition with immobilised ligand	1 µM	100%
CNC(=O)[C@@H]1CC[C@@H](n2c(-c3ccc4cnccc4c3)nc3ccc(C(=O)NCc4cccc(C(N)=O)c4)cc32)C1	binding	competition with immobilised ligand	1 µM	87%
Cc1cnc(Nc2ccc(C(=O)N3CCC(N4CCCC4)CC3)cc2)nc1-c1cc2ccccc2s1	binding	competition with immobilised ligand	1 µM	60%
CNC(=O)c1ccc(Nc2ncc(C(F)(F)F)c(NCc3nccnc3N(C)S(C)(=O)=O)n2)cc1	cell-free assay	competition with immobilised ligand	0.1 µM	68%
Cc1cnn2ncc(-c3ccnc(N(C)C)n3)c2c1	binding		1 µM	100%
